Non-standard residues stand in square brackets, D forms with d. Residues, ends and D or L forms follow the SMILES beside them. No end group written: not given here. pT = C[C@@H](OP(=O)(O)O)[C@H](N)C(=O)O; pS = N[C@@H](COP(=O)(O)O)C(=O)O
Experiments:
[1] = target: T1, NBS1 (Homo sapiens, UniProt O60934); experiment: Isothermal titration calorimetry; format: binding
T1 sequence (O60934 1-382 limits assumed): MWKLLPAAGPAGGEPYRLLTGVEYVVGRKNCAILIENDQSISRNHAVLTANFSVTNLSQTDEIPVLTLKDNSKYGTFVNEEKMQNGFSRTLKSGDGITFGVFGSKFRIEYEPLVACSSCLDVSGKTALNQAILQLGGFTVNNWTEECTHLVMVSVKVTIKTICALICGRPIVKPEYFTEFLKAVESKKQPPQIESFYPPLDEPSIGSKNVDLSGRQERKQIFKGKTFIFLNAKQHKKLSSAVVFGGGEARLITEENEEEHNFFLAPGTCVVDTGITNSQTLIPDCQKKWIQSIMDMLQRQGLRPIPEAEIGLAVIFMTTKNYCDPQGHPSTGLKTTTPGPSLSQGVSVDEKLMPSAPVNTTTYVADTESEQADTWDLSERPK

[2] = test system: NBS1-GFP positive nucleoli; format: cell-based; conditions: PARP inhibition (Supplementary Fig. 6c)
Procedure, shortened: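 U2OS cells stably expressing NBS1-GFP (U2OS-NBS1-GFP2) were grown in DME with 10 % fetal bovine serum, penicillin and streptomycin. Medium was supplemented with the PARP inhibitor veliparib (ABT888) for 1 h. Each cell was scored manually as positive or negative by visual presence of GFP signal within nucleoli.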

[3] = target: NBS1 N-terminal FHA-BRCT region (sample of the ITC) (human); experiment: ITC

CC(C)[C@H](NC(=O)[C@H](CC(=O)O)NC(=O)[C@@H](NC(=O)[C@H](CCC(=O)O)NC(=O)[C@H](CC(=O)O)NC(=O)[C@H](COP(=O)(O)O)NC(=O)[C@H](CO)NC(=O)[C@H](CO)NC(=O)[C@@H](N)CO)[C@@H](C)OP(=O)(O)O)C(=O)N[C@@H](CCC(=O)O)C(=O)O [SDET] (H-SSS[pS]DE[pT]DVE-OH)
Kd [1]: ~1000 nM

C[C@]1(c2nc3c(C(N)=O)cccc3[nH]2)CCCN1 [PARP inhibition, Veliparib]
number of cells with NBS1-GFP positive nucleoli [2]: small but reproducible decrease

SSS[pS]DE[pT]DVE [Treacle SDET phosphopeptide (SSSpSDEpTDVE)]
Kd [3]: 1000 nM

From article PMC4962910 (Nature cell biology, 2014)
